In ChEMBL document CHEMBL1126141, “Substituted 4,6-diaminoquinolines as inhibitors of C5a receptor binding” (J Med Chem, 1992):
Converted amounts (≈) assume the structure as drawn.

What was measured:
[1] = species on record: Homo sapiens; test: Compound was tested for the inhibition of C5a- induced human neutrophil activation; type: functional
Summary of the method: (§1)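 Freshly isolated human PMN (Ficoll-Hypaque, erythrocytes lysed with NH4Cl/EDTA/KHCO3), 4×10^5/mL in HBSS. Preincubated with compound or 1% aqueous DMSO 20 min at 37 °C, then cytochalasin B (5 μg/mL final) 5 min. Stimulated 5 min at 37 °C with C5a or fMLF, or no stimulus for nonspecific release. MPO read with dimethoxybenzidine/H2O2 at pH 6.0, azide-quenched at 2 min, A450. Duplicate or triplicate.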

[2] = species on record: Homo sapiens; test: Compound was tested for the inhibition of fMLF- induced human neutrophil activation; type: functional; summary of the method: as §1
[3] = biological target: T1, C5a anaphylatoxin chemotactic receptor 1 (Homo sapiens, UniProt P21730); test: Ability to inhibit binding of radiolabeled C5a anaphylatoxin to intact membrane bound receptor from human neutrophils.
T1 sequence (P21730 whole entry): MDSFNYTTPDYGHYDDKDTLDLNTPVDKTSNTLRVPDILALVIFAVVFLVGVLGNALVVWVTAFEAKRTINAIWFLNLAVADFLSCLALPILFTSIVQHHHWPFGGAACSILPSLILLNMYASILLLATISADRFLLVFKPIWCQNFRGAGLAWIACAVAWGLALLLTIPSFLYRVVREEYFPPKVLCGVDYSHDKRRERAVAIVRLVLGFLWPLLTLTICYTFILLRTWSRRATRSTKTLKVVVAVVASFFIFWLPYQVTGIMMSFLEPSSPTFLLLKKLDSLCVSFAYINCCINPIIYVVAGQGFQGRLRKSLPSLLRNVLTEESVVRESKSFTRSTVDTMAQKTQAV
Summary of the method: (§2)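 Buffer was HBSS with 10 mM pMSF and 0.5% BSA, HEPES pH 7.2. Compounds were added from 1% aqueous DMSO. Filtration used polyethyleneimine-soaked GF filters, read by gamma counting. Nonspecific binding was set with ≥20 ng unlabeled C5a. IC50 came from a four-parameter logistic fit.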

[4] = biological target: T2, Myeloperoxidase (Homo sapiens, UniProt P05164); test: Compound was tested for the induction of nonspecific myeloperoxidase (MPO) release; type: functional; summary of the method: as §1
T2 sequence (P05164 whole entry): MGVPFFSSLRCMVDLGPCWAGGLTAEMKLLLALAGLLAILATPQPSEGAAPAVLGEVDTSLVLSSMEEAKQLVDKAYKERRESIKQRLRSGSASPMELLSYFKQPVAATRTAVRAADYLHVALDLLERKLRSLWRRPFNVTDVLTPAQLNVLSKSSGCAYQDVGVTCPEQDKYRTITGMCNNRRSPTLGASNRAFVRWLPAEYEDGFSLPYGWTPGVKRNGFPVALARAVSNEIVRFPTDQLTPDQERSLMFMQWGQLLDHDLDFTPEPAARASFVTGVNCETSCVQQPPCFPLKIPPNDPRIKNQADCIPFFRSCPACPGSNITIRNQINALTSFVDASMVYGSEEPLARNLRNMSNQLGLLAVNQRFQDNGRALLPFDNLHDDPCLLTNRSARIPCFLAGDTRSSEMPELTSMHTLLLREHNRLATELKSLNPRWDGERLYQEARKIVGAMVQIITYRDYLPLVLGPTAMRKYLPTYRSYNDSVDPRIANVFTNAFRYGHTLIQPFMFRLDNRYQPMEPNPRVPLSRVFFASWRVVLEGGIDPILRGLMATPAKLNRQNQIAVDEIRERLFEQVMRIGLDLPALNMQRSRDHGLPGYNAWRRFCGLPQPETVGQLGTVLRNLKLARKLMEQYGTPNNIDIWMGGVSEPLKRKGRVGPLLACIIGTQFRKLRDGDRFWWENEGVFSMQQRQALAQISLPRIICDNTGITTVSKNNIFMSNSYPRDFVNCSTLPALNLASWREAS

[5] = biological target: T1, C5a anaphylatoxin chemotactic receptor 1; test: Compound was tested for its ability to inhibit binding of radiolabeled C5a anaphylatoxin chemotactic receptor to intact membrane bound receptor from human neutrophils.; insoluble; summary of the method: as §2

With `Cc1cc(N)c2cc(NC(=O)/C=C/c3c(Cl)cccc3Cl)ccc2n1` the EC50 [1] was 4 µg/mL (≈ 10.7 µM), the EC50 [2] was 4 µg/mL (≈ 10.7 µM) and the IC50 [3] was 21.5 µM.

`Cc1cc(N)c2cc(NC(=O)/C=C/c3cccc(C(F)(F)F)c3)ccc2n1` gave an IC50 [3] of 10.8 µM.

`Cc1cc(N)c2cc(NC(=O)/C=C/c3ccccc3Cl)ccc2n1` gave an EC50 [1] of 4 µg/mL (≈ 11.8 µM), an EC50 [2] of 5 µg/mL (≈ 14.8 µM) and an IC50 [3] of 35.5 µM.

`Cc1cc(N)c2cc(N)ccc2n1` was tested, and the IC50 [3] was > 577 µM.

With `Cc1cc(NCc2ccccc2)c2cc(NC(=O)C(=O)Nc3ccc4nc(C)cc(NCc5ccccc5)c4c3)ccc2n1` the IC50 [3] was > 86.1 µM.

`Cc1cc(N)c2cc(NC(=O)CC(=O)Nc3ccc4nc(C)cc(N)c4c3)ccc2n1` gave an IC50 [3] of 43.4 µM.

For `Cc1cc(N)c2cc(NC(=O)c3ccc4ccccc4c3)ccc2n1`, the IC50 [3] was 91.6 µM.

With `Cc1cc(N)c2cc(NC(=O)/C=C/c3ccccc3)ccc2n1` the IC50 [3] was 98.9 µM.

`Cc1cc(NCc2ccccc2)c2cc(NC(=O)/C=C/c3ccccc3Cl)ccc2n1` was tested, and the EC50 [1] was < 3 µg/mL, the EC50 [2] was < 3 µg/mL and the EC50 [4] was 11.7 µM. The IC50 [3] was > 234 µM.

With `COc1cc(C)nc2ccc(NC(=O)/C=C/c3ccccc3Cl)cc12` the IC50 [3] was > 142 µM.

With `Cc1cc(N)c2cc(NC(=O)/C=C/c3ccc(C(F)(F)F)cc3)ccc2n1` the IC50 [3] was 18.8 µM.

`Cc1cc(N)c2cc(NC(=O)c3ccccc3)ccc2n1` was tested, and the IC50 [3] was > 361 µM.

With `Cc1cc(N)c2cc(NC(=O)Nc3ccc4nc(C)cc(N)c4c3)ccc2n1` [AMINOQUINURIDE] the EC50 [1] was 15 µg/mL (≈ 40.3 µM) and the IC50 [3] was 8.86 µM.

With `Cc1ccc2cc(NC(=O)Nc3ccc4nc(C)ccc4c3)ccc2n1` the IC50 [3] was > 146 µM.

With `Cc1cc(NCc2ccccc2)c2cc(NC(=O)/C=C/c3ccccc3C(F)(F)F)ccc2n1` the IC50 [3] was > 217 µM.

`CCCC(=O)Nc1ccc2nc(C)cc(N)c2c1` was tested, and the IC50 [3] was > 411 µM.

With `Cc1cc(N)c2cc(C(=O)NCc3ccccc3)ccc2n1` the IC50 [3] was > 343 µM.

`Cc1cc(N)c2cc(NC(=O)CCc3ccccc3)ccc2n1` was tested, and the IC50 [3] was > 327 µM.

For `Cc1cc(N)c2cc(NC(=O)CCCCC(=O)Nc3ccc4nc(C)cc(N)c4c3)ccc2n1`, the IC50 [3] was > 110 µM.

For `Cc1cc(N)c2cc(NC(=O)CCCCCCCCC(=O)Nc3ccc4nc(C)cc(N)c4c3)ccc2n1`, the IC50 [3] was > 97.5 µM.

Molecule `CCCCCCCC(=O)Nc1ccc2nc(C)cc(N)c2c1` has an IC50 [3] of 100 µM.

Work on `Cc1cc(N)c2cc(NC(=O)C(=O)Nc3ccc4nc(C)cc(N)c4c3)ccc2n1` yielded an EC50 [1] of 4 µg/mL (≈ 9.99 µM) and an IC50 [3] of 4.99 µM.

In the case of `Cc1cc(NCc2ccccc2)c2cc(N)ccc2n1`, the IC50 [3] is reported as > 380 µM.

`CCCCCCCCNc1cc(C)nc2ccc(NC(=O)/C=C/c3ccccc3Cl)cc12` was tested, and the IC50 [3] was > 222 µM.

`Cc1cc(N)c2cc(NC(=O)/C=C/c3c(F)c(F)c(F)c(F)c3F)ccc2n1` was tested, and the IC50 [5] was “Not Active”.

For `CCCCCCCCNC(=O)c1ccc2nc(C)cc(N)c2c1`, the IC50 [3] was > 319 µM.

With `Cc1cc(N)c2cc(NC(=O)/C=C/c3ccccc3C(F)(F)F)ccc2n1` the EC50 [1] was 4 µg/mL (≈ 10.8 µM), the EC50 [2] was 4 µg/mL (≈ 10.8 µM) and the IC50 [3] was 24.2 µM.
